Measles CPE = protection of cells from measles virus | AID 841 | hit rate 1.5% among 140,000 | Measles virus-infected cells, CPE protection, absorbance | protection (pct of control), % at 4 µM; in the data active = protection mostly above about 24%, no sharp cut-off; inactive = mostly below about 26%
NPY Y1 blocker = NPY-Y1 (human) receptor antagonism; inhibition, % at 3.6 µM; HEK293-CNG Y1 cells, membrane potential fluorescence; NPY at EC95, then isoproterenol; hit rate 1% among 200,000; AID 1040;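 active = inhibition above the campaign mean inhibition of all tested compounds plus 3 SD, cut at about 20% in these data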
Target sequence (P25929 whole entry, looked up): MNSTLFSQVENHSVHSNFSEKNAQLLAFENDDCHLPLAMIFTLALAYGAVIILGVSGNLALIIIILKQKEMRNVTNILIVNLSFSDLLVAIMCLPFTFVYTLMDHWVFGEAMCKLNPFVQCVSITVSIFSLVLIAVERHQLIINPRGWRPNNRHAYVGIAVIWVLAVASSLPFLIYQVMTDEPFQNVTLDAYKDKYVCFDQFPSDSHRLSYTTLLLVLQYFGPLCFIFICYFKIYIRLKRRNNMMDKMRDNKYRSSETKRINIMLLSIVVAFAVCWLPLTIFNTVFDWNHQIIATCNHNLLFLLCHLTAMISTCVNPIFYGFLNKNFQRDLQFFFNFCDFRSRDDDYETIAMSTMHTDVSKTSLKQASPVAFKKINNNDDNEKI
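Material: HEK293 cells co-expressing NPY Y1 receptor and cyclic-nucleotide gated channel. Timing: compound incubation 1 h at room temperature, readout 45 min post-stimulation. Signal: fluorescence, membrane potential probe.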
NPY Y2 blocker = antagonists of human neuropeptide Y receptor Y2 | NPY-Y2 expressing cells, antagonist mode | hit rate 0.99% among 140,000 | inhibition, % at 2.7 µM | P49146; in the data active = inhibition above about 17%
NPY1 pot ag = potentiators or agonists of human neuropeptide Y receptor Y1 | P25929 | NPY-Y1 expressing cells, potentiator/agonist activation | activation, % at 3.6 µM | hit rate 0.37% among 220,000; in the data active = activation above about 33%, passing the limit was not always enough;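 also: cells stimulated with NPY at EC10 then isoproterenol at EC100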
NPY2 pot ag = potentiators or agonists of human neuropeptide Y receptor Y2; cells expressing NPY-Y2, potentiator/agonist read-out; activation, % at 3.6 µM; hit rate 0.45% among 220,000; P49146; AID 1359; in the data active = activation above about 27%;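 also: cells stimulated with NPY near EC25 plus isoproterenol at EC100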
Rad51 HR inh = blocks human Rad51 in homologous recombination. Q06609. hit rate 0.085% among 200,000. hRad51 DNA strand exchange, fluorescence dequenching. inhibition, % at 10 µM;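 active = inhibition above 40% at the single screening dose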
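Test system: preformed human Rad51 ssDNA filaments. Compound dosing: single dose, 10 µM final compound. Incubation: filaments 15 min 37 °C, then compound 30 min. Technique: FRET fluorescence dequenching, excitation 485 nm, emission 520 nm. Read-out basis: percent inhibition from fluorescence, normalised to plate control and blank means. Benchmarks: plate controls and plate blanks.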
NPY-Y1 antag ct = human NPY-Y1 antagonism in NPY-Y2 counter-screen; shares compounds with NPY Y2 blocker; cell-based NPY-Y1 antagonism counterscreen; inhibition, % at 3.6 µM; hit rate 19% among 710; in the data active = inhibition above about 20%;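 also: cells challenged with NPY then isoproterenol with cAMP sensed through a CNG channel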
NPY-Y2 ant conf = confirmation of human neuropeptide Y receptor Y2 antagonists; shares compounds with NPY Y2 blocker; HEK293 NPY-Y2 CNG channel, membrane potential fluorescence; inhibition, % at 2.8 µM; hit rate 32% among 710; AID 1257;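 active = mean inhibition of triplicate wells above the hit cutoff set in the primary screen, cut at about 17% in these data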
A number is an active result; i = inactive; nt = not tested or not shown. Sampled rows, rich in hits. Any-hit rate of the full collection: about 2.8%.

SMILES	Measles CPE	NPY Y1 blocker	NPY Y2 blocker	NPY1 pot ag	NPY2 pot ag	Rad51 HR inh	NPY-Y1 antag ct	NPY-Y2 ant conf
CCCC(=O)OCC(=O)Nc1ccc2c(c1)OCO2	nt	i	nt	i	i	i	nt	nt
CCN(CC)C(=O)CSc1nc(-c2cccs2)cc(-c2cccs2)c1C#N	i	i	18	i	i	i	i	i
COC(CNC(=O)C1CCCN(S(=O)(=O)c2c(C)noc2/C=C/c2cccs2)C1)OC (centres undefined)	nt	i	nt	i	i	i	nt	nt
COC(=O)c1ccc(OCC(=O)c2ccc(C)c(C)c2)cc1	i	i	26	i	i	i	i	i
O=C(NCC1CCCO1)C1CCCN1C(=O)Nc1ccc(Cl)c(Cl)c1 (centres undefined)	nt	i	nt	i	i	i	nt	nt
CC1=C(C(=O)OCc2ccc3c(c2)OCO3)C(c2ccc(F)cc2)NC(=O)N1 (centres undefined)	i	i	24	i	i	i	i	i
CC[n+]1c(/C=C(\C)Nc2ccccc2)sc2ccccc21	i	i	23	i	i	i	i	i
CC(C)C[C@H](NC(=O)NCc1ccc(F)cc1)C(=O)O	nt	nt	nt	i	i	i	nt	nt
COc1ccc(C(=O)C(CN2CCOCC2)c2ccccc2)cc1F (centres undefined)	i	i	17	i	i	i	i	i
O=C(NC(Nc1nc2ccc([N+](=O)[O-])cc2s1)(C(F)(F)F)C(F)(F)F)c1cccnc1	i	i	18	48	33	i	i	i
CC(C)CCOc1ccc(C2=NNC(=O)CC2)cc1	i	i	42	i	i	nt	20	41
S=C(Nc1cccc2ccccc12)NC1CCCCC1	nt	i	nt	i	i	i	nt	nt
CCOC(=O)N1CCN(C(=O)c2cnn3c(C(F)F)cc(-c4ccc(C)cc4)nc23)CC1	i	i	17	i	i	i	i	i
O=C(CN1CCN(c2ncc(C(F)(F)F)cc2Cl)CC1)N1CCN(c2ncc(C(F)(F)F)cc2Cl)CC1	i	i	i	i	i	i	nt	nt
CC1=CC(C)(C)N(S(=O)(=O)c2ccc(C)cc2)c2ccccc21	i	i	20	i	i	i	31	26
COc1ccc(N(CCCN2C(=O)c3cccc4cccc(c34)C2=O)C(=O)c2cccnc2)cc1	nt	i	nt	i	i	i	nt	nt
c1ccc(-c2csc3ncnc(NCCCN4CCOCC4)c23)cc1	i	i	i	i	i	i	nt	nt
CC(C)(C)NCc1cc(Br)ccc1OCc1cccs1	i	i	20	i	i	i	i	i
OCCNCc1cc(Br)ccc1OCc1ccccc1Cl	i	i	22	i	i	i	i	i
Cc1c(C(=O)C(=O)NCCCn2ccnc2)c2ccccc2n1C	nt	i	nt	i	i	nt	nt	nt
CC(C)NC(=O)CSc1nncn1-c1ccccc1	i	i	18	i	i	i	i	i
C/C(=N/NC(N)=S)c1ccc(Br)s1	nt	i	nt	i	i	i	nt	nt
CCOc1ccc(N(CC(=O)NC2CCCC(C)C2C)S(=O)(=O)c2c(C)noc2C)cc1 (centres undefined)	i	i	20	i	i	i	i	i
CCOc1nc(SCCOc2ccccc2)nc(N(C)C)n1	i	i	23	i	i	i	i	i
O=C(c1cn(-c2ccccc2)nc1-c1ccc(Br)cc1)N1CCOCC1	i	i	i	i	i	nt	nt	nt
SMILES	Measles CPE	NPY Y1 blocker	NPY Y2 blocker	NPY1 pot ag	NPY2 pot ag	Rad51 HR inh	NPY-Y1 antag ct	NPY-Y2 ant conf
O=C(Nc1cccc(N=Cc2cc(Cl)cc(Br)c2O)c1)c1ccco1	i	i	i	i	i	i	nt	nt
COc1cc(-c2cc(C(=O)Nc3c(Cl)cc(Cl)cc3Cl)c3ccccc3n2)cc(OC)c1OC	i	i	40	i	i	i	49	73
O=C(O)CCCn1cc(NC(=O)c2ccc(Br)o2)cn1	nt	i	nt	i	i	nt	nt	nt
O=[N+]([O-])c1cc(Cl)ccc1N1CCCC1	nt	i	nt	i	i	i	nt	nt
O=C(Nc1cccc(N=Cc2cc(Br)cc(Br)c2O)c1)c1ccco1	i	i	17	i	i	i	i	25
NS(=O)(=O)c1ccc(CCn2c(=S)[nH]c3ccc(F)cc3c2=O)cc1	nt	i	nt	i	i	i	nt	nt
Cc1ccc(NC(=O)c2ccc(OC(=O)COc3cccc(Cl)c3)cc2)cc1	i	i	i	i	i	i	nt	nt
CC12CCC(C(=O)N(Cc3ccccc3)Cc3ccccc3)(OC1=O)C2(C)C (centres undefined)	i	i	18	i	i	i	i	i
O=C(O)CCCCCN=Cc1c(O)c2ccccc2oc1=O	nt	i	nt	i	i	i	nt	nt
CCN(CC)S(=O)(=O)c1cccc(-c2n[nH]c(=S)n2/N=C/c2ccc(Br)cc2)c1	i	i	19	i	i	nt	i	i
Cc1nc(N2CCC(C)CC2)c2oc3ccccc3c2n1	i	i	19	i	i	i	i	36
CCCCOP(=O)(OCCCC)C(Nc1ccccc1)c1ccc2c(c1)OCO2 (centres undefined)	i	i	19	i	i	nt	i	i
CCCOc1ccc([N+](=O)[O-])c(N)c1	i	i	i	i	i	i	nt	nt
C/C=C(/C)C(=O)O[C@@H]1c2c(ccc3ccc(=O)oc23)O[C@@H]1C(C)(C)OC(=O)/C(C)=C\C	i	i	19	i	i	i	i	32
Cc1ccc(S(=O)(=O)NC2c3cccc4cccc(c34)C2Sc2nncn2C)cc1 (centres undefined)	i	i	21	i	i	i	i	i
CC1=CC(C)(C)N(S(=O)(=O)c2ccc(F)cc2)c2ccc(C)cc21	i	i	19	i	i	i	i	i
C=CCOC(=O)C1=C[C@H](c2coc3ccccc3c2=O)C[C@H](OCCCCO)O1	nt	nt	nt	nt	nt	i	nt	nt
O=C(CSc1ncnc2sc3c(c12)CCCC3)c1ccccc1	i	i	i	i	i	i	nt	nt
CCCSc1cc(=O)n(-c2ccccc2)nc1C(=O)OCC	i	i	19	i	i	i	i	i
Cc1[nH]c2ccccc2c1C(=O)CSc1nc2ccccc2c(=O)n1-c1ccccc1F	nt	i	nt	i	i	nt	nt	nt
O=C(CSc1cccc2cccc(Cl)c12)OCC(=O)N1CCN(C(=O)c2ccco2)CC1	i	i	19	i	i	nt	i	i
Cc1cc(C)n(-c2nc(C)nc(N)n2)n1	i	i	20	i	i	i	i	i
O=C(NC(Nc1nc2ccc([N+](=O)[O-])cc2s1)(C(F)(F)F)C(F)(F)F)c1ccccc1Cl	i	i	24	55	83	i	i	i
CC(=O)c1ccc(OC(=O)c2cc3ccccc3oc2=O)cc1	nt	i	nt	i	i	i	nt	nt
